Shown are actives, neighbours in structure and some others; about 3.4% of the full set was active somewhere.
IMP-1 inhibitor = blocks Pseudomonas aeruginosa IMP-1 metallo-beta-lactamase. purified IMP-1, nitrocefin hydrolysis, epi-absorbance fluorescence. inhibition, % at 5.6 µM. 0.45% of 290,000 active. AID 1556;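 active = inhibition above the mean plus 3 SD of all compounds in the same screening run, cut at about 4.5% in these data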
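Assay system: purified IMP-1; Quantity: IMP-1 0.2 nM before substrate addition; Medium: HEPES buffer pH 7.1 with ZnSO4 and Brij 35; Incubation: 15 min enzyme–compound preincubation, then 25 min nitrocefin reaction, 25 °C; Signal: fluorescence quenching readout, ex 480/em 530 nm; Controls: DMSO with and without IMP-1; Repeats: singlicate testing.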
VIM-2 inh = blocks Pseudomonas aeruginosa VIM-2 metallo-beta-lactamase; purified VIM-2, nitrocefin hydrolysis, epi-absorbance fluorescence; inhibition, % at 5.6 µM; 0.89% of 290,000 active; AID 1527;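 active = inhibition above the mean of all tested compounds plus 3 SD, cutoff set per screening run, cut at about 7.5% in these data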;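 also: red hydrolysis product quenches plate fluorescence so inhibitors raise well fluorescence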
CHT allo act = allosteric activators of human choline transporter CHT; Q9GZV3; CHT-expressing cells, membrane potential dye, choline EC20; hits give high values; LV-AA mutant CHT in HEK293 cells; B-score at 10 µM; 0.49% of 310,000 active; AID 488977;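 active = initial fluorescence not abnormally high and integrated response B-score, plate-corrected, over 3 SD above library mean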
ANO1 block = inhibitors of mouse TMEM16A calcium-activated chloride channel. HEK293 TMEM16A/YFP iodide influx fluorescence, ionomycin. normalized B-score (activity score, 25-100; higher = stronger inhibition) at 10 µM. Q8BHY3. AID 588511. 1.2% of 310,000 active;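 active = ratio plate-corrected score three or more library SD toward inhibition, starting fluorescence score within five deviations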;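 also: score derived from kinetic fluorescence span divided by baseline fluorescence per well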
Target sequence (Q8BHY3 whole entry, looked up): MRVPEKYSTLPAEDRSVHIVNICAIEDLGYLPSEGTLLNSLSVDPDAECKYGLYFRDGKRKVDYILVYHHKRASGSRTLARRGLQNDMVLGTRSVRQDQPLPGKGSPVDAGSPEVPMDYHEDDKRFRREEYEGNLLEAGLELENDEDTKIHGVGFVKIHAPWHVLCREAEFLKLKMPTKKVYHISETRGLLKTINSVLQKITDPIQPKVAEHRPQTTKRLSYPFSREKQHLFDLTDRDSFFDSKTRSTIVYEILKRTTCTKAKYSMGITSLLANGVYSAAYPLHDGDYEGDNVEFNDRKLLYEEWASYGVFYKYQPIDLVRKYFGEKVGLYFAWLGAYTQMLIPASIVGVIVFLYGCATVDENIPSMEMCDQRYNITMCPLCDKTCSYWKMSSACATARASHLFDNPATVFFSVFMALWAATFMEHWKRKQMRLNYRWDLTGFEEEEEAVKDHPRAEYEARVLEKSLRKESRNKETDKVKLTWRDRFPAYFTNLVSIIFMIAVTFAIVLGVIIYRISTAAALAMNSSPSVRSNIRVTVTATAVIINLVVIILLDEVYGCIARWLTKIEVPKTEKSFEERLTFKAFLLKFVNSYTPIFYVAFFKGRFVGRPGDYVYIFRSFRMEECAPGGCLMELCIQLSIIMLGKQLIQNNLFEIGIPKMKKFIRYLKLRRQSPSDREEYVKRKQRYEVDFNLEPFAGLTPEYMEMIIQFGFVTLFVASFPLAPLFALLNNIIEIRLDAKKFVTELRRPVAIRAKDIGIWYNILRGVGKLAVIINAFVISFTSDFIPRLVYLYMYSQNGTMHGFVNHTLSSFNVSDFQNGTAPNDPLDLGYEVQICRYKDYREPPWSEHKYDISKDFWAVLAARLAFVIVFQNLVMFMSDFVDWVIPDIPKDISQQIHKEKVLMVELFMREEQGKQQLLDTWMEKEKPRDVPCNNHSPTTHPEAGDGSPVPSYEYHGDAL
TMEM16A act = activates or potentiates the mouse TMEM16A chloride channel | 0.3% of 340,000 active | B-score at 10 µM | HEK293 TMEM16A/YFP-H148Q/I152L, iodide quench fluorescence; hits give low values;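 active = fluorescence-ratio B-score plate-corrected deviation score at least 3 library SD below zero, with starting fluorescence score within 5 deviations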;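 also: channel opened by trigger with iodide after compound preincubation; score built on the fluorescence ratio of max minus min over baseline; more negative score means more quench and so TMEM16A activation or potentiation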
CHT block = inhibits the human high affinity choline transporter | Q9GZV3 | CHT-expressing cells, membrane potential dye, choline response; hits give low values | B-score at 10 µM | 0.86% of 310,000 active | AID 488975;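 active = B-score over 3 SD under the library average, and starting fluorescence ratio not unusually high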;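 also: choline stimulus applied at its EC90 after an EC20 pre-addition; B-score computed on integrated fluorescence ratio after choline addition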
CHT inh conf = human CHT inhibition, confirmatory screen; shares compounds with CHT block; CHT-expressing cells, choline membrane potential dye; LV-to-AA substituted CHT, HEK293 cells; CHT activity remaining % of control (hits give low values), % at 10 µM; AID 493221; 70% of 2,400 active;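 active = choline transporter activity left, mean of duplicates at 10 µM, below buffer-only control mean minus 3 SD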;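 also: depolarization triggered by choline at its EC90 following an EC20 pre-addition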
HEK293 CHT ctr = activity in parental HEK293 cells lacking CHT | shares compounds with CHT block | membrane potential dye, choline response; active = decrease or increase beyond buffer ±3SD | membrane potential ratio readout (active if shifted either direction beyond buffer ±3SD; no single direction) at 10 µM | 4% of 2,400 active | AID 493222;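 also: parental cells lack the transporter so any hit is non-specific; ratio is peak minus trough fluorescence over baseline after EC90 choline challenge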
CHT act confirm = human CHT activation, confirmatory screen; shares compounds with CHT allo act; CHT-expressing cells, membrane potential dye fluorescence (FDSS); % of choline EC20–EC90 response window; HEK293 expressing CHT LV-AA mutant; choline added at its EC20; activation, % at 10 µM; 91% of 2,500 active;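 active = primary screen active, with duplicate mean activation above negative control mean plus 3 SD, cut at about 11% in these data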
HEK293 MP dye = activity in parental HEK293 cells lacking CHT; membrane potential dye fluorescence (FDSS); measured after EC20 choline addition; AID 623908; shares compounds with CHT allo act; ratio readout change at 10 µM, hits read low; 62% of 2,500 active;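 active = duplicate-averaged ratio beyond 3 SD from buffer wells, up or down, though filed actives are nearly all decreases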
TMEM16A reconf = reconfirmed blocker of mouse TMEM16A calcium-activated chloride channel. shares compounds with ANO1 block. HEK293 TMEM16A/YFP-H148Q, iodide quench fluorescence; ionomycin added to raise cell calcium. inhibition, % at 10 µM. 39% of 2,300 active. AID 652189;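 active = mean duplicate percent inhibition, scaled so buffer wells are 0 and the reference blocker 100, over three buffer SD above buffer mean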
HEK293 Ca mobil = alters calcium mobilization in TMEM16A HEK293 cells, counter-screen; 2% of 2,300 active; calcium response (% of ionomycin), % at 10 µM; shares compounds with ANO1 block; TMEM16A/YFP HEK293, Fluo4 calcium mobilization;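 active = duplicate-averaged calcium signal over 20% of the ionomycin maximum, relative to buffer baseline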;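 also: each well's signal is peak minus trough fluorescence divided by its pre-addition baseline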
Parental YFP cnt = counter-screen for TMEM16A inhibitors: effect in parental YFP-HEK293 cells. shares compounds with ANO1 block. iodide YFP quench, ionomycin. YFP ratio F(max-min)/F0 at 10 µM. 2,300 tested, under 10 active. AID 652233;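 active = yellow fluorescent protein signal ratio exceeding the buffer control mean by over 5 SD of those controls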;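 also: ratio is mean of duplicate wells from kinetic YFP trace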
ClC-1 rat inh = selectivity of TMEM16A inhibitors: inhibition of rat ClC-1 chloride channel | shares compounds with ANO1 block | CHO ClC-1-YFP, iodide influx fluorescence quench; iodide control reads 0, buffer control 100 | ratio percent, % at 10 µM | 2,300 tested, under 10 active | AID 652236;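 active = duplicate-mean ratio percent above the mean of iodide-only control wells, which defines zero, plus 5 of their SD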;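 also: higher percent means stronger block of ClC-1 iodide influx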
Of the large screens only hits and unclear results are named; the others gave an inactive call (follow-up assays come after a bar, where shown).

COc1ccc2c(c1O)-c1c(OC)c(OC)cc3c1[C@H](C2)N(C)CC3	CHT allo act 8.4 (no result: IMP-1 inhibitor, VIM-2 inh) | CHT act confirm 56 | HEK293 MP dye -66
COc1ccc(-n2c(SCCN(C)C)nc3ccccc3c2=O)cc1	none | CHT act confirm 37 | HEK293 MP dye -42
CCOC(=O)c1ccc2c(c1)n(Cc1ccccc1)c(C)[n+]2CC	CHT allo act 8.1 | CHT act confirm 47 | HEK293 MP dye -51
N#CC(Br)Br	none (no result: IMP-1 inhibitor, VIM-2 inh, CHT allo act, ANO1 block, CHT block)
CC1CN(c2ccc([N+](=O)[O-])c3cccnc23)CC(C)N1 (stereo not given)	none | CHT act confirm 48 | HEK293 MP dye -84
COc1c2c(cc3c1OCO3)CC[N+](C)=C2	CHT allo act 9.2 | CHT act confirm 58 | HEK293 MP dye -60
CCCCCn1c(=O)c(C(=O)NC(C)c2ccccc2)c(O)c2ccccc21 (stereo not given)	none
c1ccc(C(c2ccccc2)c2ccncc2)cc1	none (no result: IMP-1 inhibitor, VIM-2 inh, CHT allo act, ANO1 block, CHT block)
CN1CCN(C(=O)O[C@H]2c3nccnc3C(=O)N2c2ccc(Cl)cn2)CC1	CHT allo act 6.9 | CHT act confirm 84 | HEK293 MP dye -44
COC(=O)c1c2[n+](cc3cc(OC)c(OC)cc13)CCc1cc(OC)c(OC)cc1-2	none (no result: IMP-1 inhibitor, VIM-2 inh) | CHT act confirm 44 | HEK293 MP dye -49
O=[N+]([O-])c1ccc(N2CCCC2)c2ncccc12	none
O=C(CNC(=O)c1cccc(Cl)c1)Nc1ccc(Br)cc1C(=O)c1ccccc1	CHT allo act 7.7 | CHT act confirm 20 | HEK293 MP dye inactive
CN(C)C(=O)Oc1ccc(OC(=O)c2ccccc2)cc1	none
COc1cc2c(cc1OC)C13CCN4CC5=CCOC6CC(=O)N2C1C6C5C3C4 (stereo not given) (tested in a mixture with another compound)	none (no result: IMP-1 inhibitor, VIM-2 inh, CHT allo act, ANO1 block, CHT block)
COc1ccc2[nH]cc(CCN)c2c1	none
CN1CCN(C(=O)COc2ccc(Oc3ccccc3)cc2)CC1	none
CCNCCNc1ccc([N+](=O)[O-])c2cccnc12	CHT allo act 6.3 | CHT act confirm 27 | HEK293 MP dye -66
Cc1cc(N(CCCl)CCCl)ccc1C=NNC(=O)Cc1cc(=O)oc2cc(O)ccc12	none (no result: IMP-1 inhibitor, VIM-2 inh, CHT allo act, ANO1 block, CHT block)
COC(=O)C1=C(c2cccc(C#N)c2)C[C@@H]2CC[C@H]1N2C(=O)NC(C)C	none (no result: IMP-1 inhibitor, VIM-2 inh, CHT allo act, ANO1 block, CHT block)
COc1cc2c(cc1OC)-c1c(OC)c(OC)cc3c1[C@H](C2)N(C)CC3	CHT allo act 7.6 | CHT act confirm 44 | HEK293 MP dye -73
Cc1ccc2c(c1)C1CN(C)CCC1N2C(=O)c1cccnc1Cl (stereo not given)	none
COc1ccc(C2=CC(c3ccc4c(c3)OCO4)c3c(c4ccccc4oc3=O)O2)cc1OC (stereo not given)	none (no result: IMP-1 inhibitor, VIM-2 inh, CHT allo act, ANO1 block, CHT block)
CCCN(CC1CC1)CC(O)c1ccccc1 (stereo not given)	none
COc1ccc2c(c1OC)CN1CCc3cc4c(cc3[C@H]1C2)OCO4	none (no result: IMP-1 inhibitor, VIM-2 inh, CHT allo act, ANO1 block, CHT block)
CC(C)N(C(=O)CCl)c1ccccc1	none (no result: IMP-1 inhibitor, VIM-2 inh, CHT allo act, ANO1 block, CHT block)
CC[n+]1c(SC)ccc2cc(OC)ccc21	none | CHT act confirm 64 | HEK293 MP dye -59
CS(=O)(=O)CCN1CC2CCCC(C2)C1	none (no result: IMP-1 inhibitor, VIM-2 inh, CHT allo act, ANO1 block, CHT block)
Cc1c(OC(=O)N(C)C)ccc2c1O/C(=C\c1ccco1)C2=O	none
Fc1ccccc1CCNCc1cccc2ccccc12	none
Cc1nonc1OCCNCCNc1ccc([N+](=O)[O-])c2cccnc12	none | CHT act confirm 30 | HEK293 MP dye -63
CC1CCCCN1CC(O)c1c[nH]c2ccccc12 (stereo not given)	none
O=C1CC2OCC=C3CN4CCC56c7cc([N+](=O)[O-])ccc7N1C5C2C3CC46 (stereo not given)	none | CHT act confirm 51 | HEK293 MP dye -50
Cc1cc(/C=C2\C(=O)NC(=O)N(Cc3ccco3)C2=O)c(C)n1-c1ccc(C(=O)O)cc1	CHT block -6.3 | CHT inh conf 61% | HEK293 CHT ctr inactive
Cc1ccc(N)c(C(=O)c2ccc(Br)cc2)c1	ANO1 block 100, CHT block -5.1 | CHT inh conf inactive | HEK293 CHT ctr inactive | TMEM16A reconf inactive | HEK293 Ca mobil inactive | Parental YFP cnt inactive | ClC-1 rat inh inactive
COc1ccc(C2NCc3ccc4c(c3-n3cccc32)OCO4)cc1O (stereo not given)	CHT allo act 11 (no result: TMEM16A act) | CHT act confirm 16 | HEK293 MP dye inactive
CCCCCCCCn1sccc1=O	none (no result: IMP-1 inhibitor, VIM-2 inh, CHT allo act, ANO1 block, CHT block)
COC(=O)C1=C(C)NC(=S)NC1c1ccc(N(CCCl)CCCl)cc1Cl (stereo not given)	none (no result: IMP-1 inhibitor, VIM-2 inh, CHT allo act, ANO1 block, CHT block)

Assay outcomes as filed in PubChem.
